From ChEMBL document CHEMBL1125564, “Selective, centrally acting serotonin 5-HT2 antagonists. 2. Substituted 3-(4-fluorophenyl)-1H-indoles” (J Med Chem, 1992)

Experiments:
[1] = target: Serotonin 2 (5-HT2) receptor (Rattus norvegicus, UniProt P30994+P08909+P14842); assay: Displacement of [3H]ketanserin from 5-hydroxytryptamine 2 receptor in rat cortical membranes; assay type: cell membranes, Membrane
Procedure, shortened: (§1)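 Two full concentration curves per compound, five concentrations in triplicate covering three decades. IC50 read from log-concentration curves, given as logarithmic mean of at least two determinations. Ratios beyond 3 × SD prompted extra runs, with outliers discarded.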

[2] = target: T1, Alpha-1A adrenergic receptor (Rattus norvegicus, UniProt P43140); assay: Displacement of [3H]prazosin from Alpha-1 adrenergic receptor in whole rat brain membranes; assay type: cell membranes; procedure, shortened: as §1
T1 sequence (P43140 whole entry): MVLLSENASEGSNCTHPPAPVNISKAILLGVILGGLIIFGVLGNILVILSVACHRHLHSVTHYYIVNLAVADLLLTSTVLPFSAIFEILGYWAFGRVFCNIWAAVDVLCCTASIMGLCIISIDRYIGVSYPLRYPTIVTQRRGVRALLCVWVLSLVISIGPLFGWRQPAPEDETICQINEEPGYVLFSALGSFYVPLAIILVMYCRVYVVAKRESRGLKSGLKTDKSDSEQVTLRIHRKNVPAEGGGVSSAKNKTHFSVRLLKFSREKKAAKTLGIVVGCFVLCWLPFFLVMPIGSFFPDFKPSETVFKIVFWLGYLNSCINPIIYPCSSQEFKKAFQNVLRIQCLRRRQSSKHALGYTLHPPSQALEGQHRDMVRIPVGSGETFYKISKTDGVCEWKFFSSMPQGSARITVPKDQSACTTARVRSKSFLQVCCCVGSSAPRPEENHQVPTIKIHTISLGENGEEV

D(2) dopamine receptor = D(2) dopamine receptor (Rattus norvegicus, UniProt P61169); assay: Displacement of [3H]spiperone from Dopamine receptor D2 rat striatal membranes; assay type: cell membranes, Membrane; procedure, shortened: as §1
Rattus norvegicus [3] = assay: Compound was evaluated for the inhibition of pergolide-induced reactions after 2 hr (administered subcutaneously); assay type: functional; details: sc
Procedure, shortened: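 Male Wistar rats with unilateral 6-OHDA lesions; test compound given sc 2 h before pergolide (0.05 μmol/kg, sc) to induce contralateral circling. Each dose scored as percent of the rat's mean control sessions 1 week before and 1 week after the test, at least four rats per dose. ED50 by log-probit analysis.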

Rattus norvegicus [4] = assay: Compound was evaluated for the inhibition of quipazine-induced head twitches after 2 hr (administered subcutaneously); assay type: functional; details: sc
Procedure, shortened: (§2)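 Male Wistar rats (Mol:Wist, SPF, 170–270 g), at least four per dose, dosed sc or po 2 or 24 h before quipazine (15 μmol/kg, sc). Head twitches counted 30–40 min after quipazine and expressed as percent of a quipazine-treated control group. ED50 by log-probit analysis.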

Rattus norvegicus [5] = assay: Compound was evaluated for the inhibition of quipazine-induced head twitches after 24 hr (administered perorally); assay type: functional; details: po; procedure, shortened: as §2
Rattus norvegicus [6] = assay: Compound was evaluated for the inhibition of quipazine-induced head twitches after 24 hr (administered subcutaneously); assay type: functional; details: sc; procedure, shortened: as §2

Sequence of D(2) dopamine receptor (P61169 whole entry): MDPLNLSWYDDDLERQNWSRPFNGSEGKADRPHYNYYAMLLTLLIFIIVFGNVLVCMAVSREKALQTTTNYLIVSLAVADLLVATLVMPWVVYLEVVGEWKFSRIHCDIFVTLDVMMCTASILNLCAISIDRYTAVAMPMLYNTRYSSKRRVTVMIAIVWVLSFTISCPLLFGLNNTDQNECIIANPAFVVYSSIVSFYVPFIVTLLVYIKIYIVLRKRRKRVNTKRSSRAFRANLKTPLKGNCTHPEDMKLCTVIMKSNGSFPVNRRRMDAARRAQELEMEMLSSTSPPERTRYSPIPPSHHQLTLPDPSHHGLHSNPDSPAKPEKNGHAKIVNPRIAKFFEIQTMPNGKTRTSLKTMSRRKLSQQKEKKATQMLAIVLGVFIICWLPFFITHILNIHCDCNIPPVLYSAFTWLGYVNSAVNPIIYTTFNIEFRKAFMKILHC

Structure (SMILES) | IC50 [1] [nM] | IC50 [2] [nM] | IC50 (D(2) dopamine receptor) [nM] | ED50 (Rattus norvegicus [3]) [µmol/kg] | ED50 (Rattus norvegicus [4]) [µmol/kg] | ED50 (Rattus norvegicus [5]) [µmol/kg] | ED50 (Rattus norvegicus [6]) [µmol/kg]
Cc1cccc2c(-c3ccc(F)cc3)cn(C3=CCN(CCN4CCNC4=O)CC3)c12 | 5.8 | 27 | 530 | – | – | – | –
O=C1NCCN1CCN1CCC(n2cc(-c3ccc(F)cc3)c3cc(Cl)ccc32)CC1 | 5.7 | 67 | – | – | – | – | –
Cc1cccc2c(-c3ccc(F)cc3)cn(C3CCN(CCN4CCNC4=O)CC3)c12 | 3.6 | 23 | 370 | – | – | – | –
O=C1NCCN1CCN1CCC(c2cn(-c3ccc(F)cc3)c3ccc(Cl)cc23)CC1 [SERTINDOLE] | – | 3.4 | – | – | – | – | –
O=C1NCCN1CCN1CCC(n2cc(-c3ccc(F)cc3)c3cc(C(F)(F)F)ccc32)CC1 | 9.3 | 190 | 2500 | – | – | – | –
CC(C)N1CCN(CCN2CCC(c3cn(-c4ccc(F)cc4)c4cc(Cl)ccc34)CC2)C1=O | – | 70 | – | – | – | – | –
O=C1NCCN1CCN1CCC(n2cc(-c3ccc(F)cc3)c3ccc(Cl)cc32)CC1 | 1.9 | 11 | – | 9.3 | 0.3 | – | 0.68
Cc1cccc2c1c(-c1ccc(F)cc1)cn2C1CCN(CCN2CCNC2=O)CC1 | 7.9 | 34 | 200 | – | – | – | –
O=C1NCCN1CCN1CCC(n2cc(-c3ccc(F)cc3)c3ccccc32)CC1 | 3.1 | 6.3 | – | – | – | – | –

More lines, main results first:

IC50 [1] [nM] | IC50 [2] [nM] | IC50 (D(2) dopamine receptor) [nM] | Structure (SMILES) | ED50 (Rattus norvegicus [3]) [µmol/kg] | ED50 (Rattus norvegicus [4]) [µmol/kg] | ED50 (Rattus norvegicus [5]) [µmol/kg] | ED50 (Rattus norvegicus [6]) [µmol/kg]
2.7 | 280 | – | Cc1ccc2c(c1)c(-c1ccc(F)cc1)cn2C1CCN(CCN2CCN(C(C)C)C2=O)CC1 | > 18 | 0.062 | 0.019 | 0.014
15 | 500 | – | Cc1ccc2c(c1)c(-c1ccc(F)cc1)cn2N1CCN(C)CC1 | – | – | – | –
1.6 | 71 | – | Cc1ccc2c(c1)c(-c1ccc(F)cc1)cn2C1CCN(CCN2CCNC2=O)CC1 | > 24 | 0.019 | 0.0041 | 0.0081
2.8 | 1000 | – | Cc1ccc2c(c1)c(-c1ccc(F)cc1)c(C)n2C1=CCN(CCN2CCNC2=O)CC1 | – | – | – | –
3.4 | 2300 | – | Cc1ccc2c(c1)c(-c1ccc(F)cc1)c(C)n2C1CCN(CCN2CCNC2=O)CC1 | > 23 | 0.096 | 0.038 | 0.0041
2.2 | 54 | 1200 | CNC(=O)N(C)CCN1CCC(n2cc(-c3ccc(F)cc3)c3cc(C)ccc32)CC1 | > 22 | 0.036 | 0.004 | 0.0021
3.2 | 19 | – | O=C1NCCN1CCN1CCC(n2cc(-c3ccc(F)cc3)c3cc(F)ccc32)CC1 | – | – | – | –
2.3 | 89 | – | Cc1ccc2c(c1)c(-c1ccc(F)cc1)cn2C1CCN(CCNC(=O)N(C)C)CC1 | – | – | – | –
5.3 | 2700 | – | Cc1ccc2c(c1)c(-c1ccc(F)cc1)c(C)n2C1CCN(C)CC1 | > 30 | 0.25 | 0.046 | 0.028
4.5 | 190 | – | Cc1ccc2c(c1)c(-c1ccc(F)cc1)cn2C1CCN(C)CC1 | – | – | – | –
1.5 | 24 | 280 | Cc1ccc2c(c1)c(-c1ccc(F)cc1)cn2C1=CCN(CCN2CCNC2=O)CC1 | – | – | – | –
